Reference: ChEMBL document CHEMBL1142414, “Comprehensive mechanistic analysis of hits from high-throughput and docking screens against beta-lactamase” (J Med Chem, 2008)

Target: T1, Cruzipain (Trypanosoma cruzi, UniProt P25779)
T1 sequence (P25779 whole entry): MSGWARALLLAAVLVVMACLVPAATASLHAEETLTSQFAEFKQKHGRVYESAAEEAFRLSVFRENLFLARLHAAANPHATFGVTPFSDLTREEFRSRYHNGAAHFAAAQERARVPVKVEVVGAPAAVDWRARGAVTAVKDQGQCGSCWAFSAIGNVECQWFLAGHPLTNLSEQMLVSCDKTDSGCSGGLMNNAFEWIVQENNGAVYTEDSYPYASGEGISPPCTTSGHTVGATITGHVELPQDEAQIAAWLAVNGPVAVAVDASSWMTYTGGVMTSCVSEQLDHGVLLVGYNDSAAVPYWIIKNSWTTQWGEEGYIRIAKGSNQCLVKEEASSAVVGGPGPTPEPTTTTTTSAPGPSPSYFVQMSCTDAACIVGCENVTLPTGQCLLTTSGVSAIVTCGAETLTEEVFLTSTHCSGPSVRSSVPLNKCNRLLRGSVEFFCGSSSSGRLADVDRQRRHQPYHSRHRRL
Experiment: Inhibition of cruzain in presence of 0.01% Triton X-100
Method in brief: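 Recombinant cruzain (10 nM) in 0.1 M sodium acetate pH 5.5 with 5 mM DTT and 0.01% Triton X-100, substrate 2.5 µM Z-Phe-Arg-AMC. Cleavage read fluorimetrically in 96-well format, excitation 355 nm, emission 460 nm.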
For `CC(C)[C@H](NC(=O)OC(C)(C)C)c1nnc(S(=O)(=O)Cc2c(F)cccc2Cl)o1` (stereo in doubt), the IC50 was < 1 µM.

Target: not listed separately
Experiment: Inhibition of malate dehydrogenase
Method in brief: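 Malate dehydrogenase (2 nM) incubated 5 min with inhibitor, then reaction started with 200 µM oxaloacetic acid plus 200 µM NADH. In the no-preincubation variant, inhibitor, oxaloacetate and NADH were mixed first and enzyme was added last. NADH consumption followed at 340 nm.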
With `O=C(NCCc1ccccc1)C1CCCN(S(=O)(=O)c2cccc3nsnc23)C1` (configuration not stated) the IC50 was > 600 µM.

Tested on: not listed separately
Experiment: Inhibition of chymotrypsin in presence of 0.1% Triton X-100
Method in brief: (§1)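 Chymotrypsin (28 nM) preincubated 5 min with inhibitor, then reaction started with 200 µM N-succinyl-Ala-Ala-Pro-Phe p-nitroanilide. In the no-preincubation variant, inhibitor and substrate were mixed first and enzyme was added to start. Progress read at 410 nm.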
With `O=C(NCCc1ccccc1)C1CCCN(S(=O)(=O)c2cccc3nsnc23)C1` (configuration not stated) the IC50 was 345 µM.

Tested on: not listed separately
Experiment: Inhibition of chymotrypsin
Method in brief: as §1
In the case of `c1cc2c3c(c1)c1c(n3CCNC2)CCCC1`, the IC50 is reported as > 600 µM. For `N#Cc1cccc(-c2nc(NCc3cccnc3)c3ccccc3n2)c1`, the IC50 was > 600 µM. With `COc1ccc(-c2cc(C(=O)NCc3ccccc3)no2)cc1OC` the IC50 was > 600 µM. `O=C(NCCc1ccccc1)C1CCCN(S(=O)(=O)c2cccc3nsnc23)C1` (configuration not stated) showed an IC50 of 220 µM. With `CN(C)C/C=C(\c1ccc(Br)cc1)c1cccnc1` the IC50 was > 600 µM. In the case of `CC1=C/C(=C\c2ccc3c(c2)OCO3)C(=O)S1`, the IC50 is reported as > 600 µM. In the case of `COc1cccc(-c2nccc(-n3ccnc3)n2)c1`, the IC50 is reported as > 600 µM. For `COc1cccc(-c2ccc3ncnc(NCc4ccc(OC)cc4OC)c3c2)c1`, the IC50 was > 600 µM.

Target: T1, Cruzipain
Experiment: Inhibition of cruzain
With `CC(C)[C@H](NC(=O)OC(C)(C)C)c1nnc(S(=O)(=O)Cc2c(F)cccc2Cl)o1` (stereo in doubt) the IC50 was < 1 µM.

Target: not listed separately
Experiment: Inhibition of beta-lactamase AmpC
Method in brief: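 Cuvette assay with 1 nM AmpC β-lactamase and 200 µM nitrocefin, Triton X-100 at either 0.00002 or 0.1%. Compound and enzyme preincubated 5 min, then substrate added to start the reaction.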
In the case of `c1cc2c3c(c1)c1c(n3CCNC2)CCCC1`, the IC50 is reported as > 600 µM. With `N#Cc1cccc(-c2nc(NCc3cccnc3)c3ccccc3n2)c1` the IC50 was > 600 µM. With `COc1ccc(-c2cc(C(=O)NCc3ccccc3)no2)cc1OC` the IC50 was > 600 µM. `O=C(O)c1ccc2c(c1)C(=O)N([C@H](Cc1c[nH]c3ccccc13)C(=O)O)C2=O` showed a Ki of 17 µM. For `O=C(NCCc1ccccc1)C1CCCN(S(=O)(=O)c2cccc3nsnc23)C1` (configuration not stated), the IC50 was > 600 µM. Work on `O=C(O)c1ccc2c(c1)C(=O)N(CCc1ccc(O)cc1)C2=O` yielded a Ki of 360 µM. For `CCOc1ccccc1CNC(=O)c1cc2occc2n1C`, the IC50 was > 600 µM. With `CN(C)C/C=C(\c1ccc(Br)cc1)c1cccnc1` the IC50 was > 600 µM. In the case of `CC1=C/C(=C\c2ccc3c(c2)OCO3)C(=O)S1`, the IC50 is reported as > 600 µM. With `COc1cccc(-c2nccc(-n3ccnc3)n2)c1` the IC50 was > 600 µM. `O=C(O)c1ccc2c(c1)C(=O)N([C@@H](Cc1ccc(O)cc1)C(=O)O)C2=O` showed a Ki of 158 µM. In the case of `O=C(O)CN1C(=O)c2ccc(C(=O)O)cc2C1=O`, the Ki is reported as 6900 µM. `O=C(O)c1ccc2c(c1)C(=O)N([C@H](Cc1cccc3ccccc13)c1nnn[nH]1)C2=O` gave a Ki of 41 µM. For `O=C(O)c1ccc2c(c1)C(=O)N([C@H](Cc1ccc3ccccc3c1)C(=O)O)C2=O`, the Ki was 14 µM. In the case of `COc1cccc(-c2ccc3ncnc(NCc4ccc(OC)cc4OC)c3c2)c1`, the IC50 is reported as > 600 µM. In the case of `COc1cc2c(=O)n(Cc3ccco3)c(=O)n(CC(=O)c3cccc(Br)c3)c2cc1OC`, the IC50 is reported as > 600 µM. For `CSCCC(C(=O)O)N1C(=O)c2ccc(C(=O)O)cc2C1=O` (racemic), the Ki was 1300 µM. `O=C(O)c1ccc2c(c1)C(=O)N(C(Cc1ccccc1)C(=O)O)C2=O` (racemic) showed a Ki of 210 µM. `CC(C)CC(C(=O)O)N1C(=O)c2ccc(C(=O)O)cc2C1=O` (racemic) gave a Ki of 1200 µM. `O=C(O)C(Cc1ccccc1)N1C(=O)c2ccccc2C1=O` (racemic) gave a Ki of 830 µM.
